Results as given in ChEMBL document CHEMBL1153389, “Identification of novel antibacterial peptides by chemoinformatics and machine learning” (2009).

How the values were obtained:
Format in all cases: functional
Pseudomonas aeruginosa [1] = assay: Antimicrobial activity against Pseudomonas aeruginosa H1001 expressing luciferase gene assessed as ratio antimicrobial IC50 for drug to Bac2A peptide by luminescence assay
Procedure, shortened: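 Peptides are made by SPOT synthesis on cellulose, cleaved, and the spots placed in plate wells. Overnight P. aeruginosa H1001 (fliC::luxCDABE) is diluted 1:500 in 100 mM Tris-HCl pH 7.3 with 20 mM glucose and added to the wells. After 30 min, serial dilutions (8 rows) are made. Luminescence is read at 4 h. IC50 is taken from a sigmoid fit and expressed relative to Bac2A run in the same series.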

Klebsiella pneumoniae [2] = assay: Antimicrobial activity against extended-spectrum beta-lactamase-resistant Klebsiella pneumoniae 61962 after overnight incubation by broth microdilution method
Procedure, shortened: (§1)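 Modified broth microdilution in polypropylene 96-well plates with Mueller-Hinton (MH) medium. Bulk-synthesized peptides were serially diluted at 10-fold final strength in 0.01% acetic acid with 0.2% BSA, then added 1:10 to MH. Inoculum came from an overnight culture at a final (2-7) × 10^5 CFU/mL. Plates were incubated overnight at 37 °C. MIC was the lowest concentration with no visible growth.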

Pseudomonas aeruginosa [3] = assay: Antimicrobial activity against Pseudomonas aeruginosa LES400 after overnight incubation by broth microdilution method; procedure, shortened: as §1
Escherichia coli [4] = assay: Antimicrobial activity against extended-spectrum beta-lactamase producing Escherichia coli 64771 after overnight incubation by broth microdilution method
Procedure, shortened: (§2)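 Modified broth microdilution. Peptides are serially diluted in 0.01% acetic acid with 0.2% BSA at 10-fold the final concentration, then added to MH medium in polypropylene plates. Bacteria from an overnight culture are added to a final (2-7) × 10^5 CFU/mL. Plates are incubated overnight at 37 °C. MIC is the lowest concentration with no visible growth.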

Enterococcus faecalis [5] = assay: Antimicrobial activity against Enterococcus faecalis ATCC 29212 after overnight incubation by broth microdilution method; procedure, shortened: as §2
[6] = system: Stenotrophomonas maltophilia; assay: Antimicrobial activity against Pseudomonas maltophilia ATCC 13637 after overnight incubation by broth microdilution method; procedure, shortened: as §2
Pseudomonas aeruginosa [7] = assay: Antimicrobial activity against Pseudomonas aeruginosa H103 after overnight incubation by broth microdilution method; procedure, shortened: as §2
Enterococcus faecium [8] = assay: Antimicrobial activity against vancomycin-resistant Enterococcus faecium t62764(VanB) isolate after overnight incubation by broth microdilution method; procedure, shortened: as §1
Staphylococcus aureus [9] = assay: Antimicrobial activity against Staphylococcus aureus ATCC 25923 after overnight incubation by broth microdilution method; procedure, shortened: as §1
Enterococcus faecalis [10] = assay: Antimicrobial activity against vancomycin-resistant Enterococcus faecalis w6190(VanA) isolate after overnight incubation by broth microdilution method; procedure, shortened: as §1
Escherichia coli [11] = assay: Antimicrobial activity against extended-spectrum beta-lactamase producing Escherichia coli 63103 after overnight incubation by broth microdilution method; procedure, shortened: as §2
Enterobacter cloacae = assay: Antimicrobial activity against class C chromosomal beta lactamase expressing Enterobacter cloacae 218R after overnight incubation by broth microdilution method; procedure, shortened: as §2
Enterococcus faecium [12] = assay: Antimicrobial activity against vancomycin-resistant Enterococcus faecium mic80(VanA) isolate after overnight incubation by broth microdilution method; procedure, shortened: as §1
Pseudomonas aeruginosa [13] = assay: Antimicrobial activity against Pseudomonas aeruginosa H1030 after overnight incubation by broth microdilution method; procedure, shortened: as §1
Klebsiella pneumoniae [14] = assay: Antimicrobial activity against extended-spectrum beta-lactamase-resistant Klebsiella pneumoniae 63575 after overnight incubation by broth microdilution method; procedure, shortened: as §1
Enterococcus faecalis [15] = assay: Antimicrobial activity against vancomycin-resistant Enterococcus faecalis f43559 (VanB) isolate after overnight incubation by broth microdilution method; procedure, shortened: as §1
Pseudomonas aeruginosa [16] = assay: Antimicrobial activity against Pseudomonas aeruginosa H1027 after overnight incubation by broth microdilution method; procedure, shortened: as §2
Staphylococcus aureus [17] = assay: Antimicrobial activity against methicillin-resistant Staphylococcus aureus C623 after overnight incubation by broth microdilution method; procedure, shortened: as §1

Molecule | Ratio IC50 (Pseudomonas aeruginosa [1]) | other results
H-YQRLFVRIR-OH | 25 | 
H-GRMRLWNGR-OH | 7.91 | 
H-RRMKKLRRK-OH | 4.22 | 
H-RWMVSKIWY-OH | 25 | 
H-KRIMKLKMR-OH | 6.5 | MIC (Klebsiella pneumoniae [2]): > 226 µM; MIC (Pseudomonas aeruginosa [3]): > 226 µM; MIC (Escherichia coli [4]): > 226 µM; MIC (Enterococcus faecalis [5]): > 226 µM; MIC [6]: > 226 µM; MIC (Pseudomonas aeruginosa [7]): > 226 µM; MIC (Enterococcus faecium [8]): > 226 µM; MIC (Staphylococcus aureus [9]): > 226 µM; MIC (Enterococcus faecalis [10]): > 226 µM; MIC (Escherichia coli [11]): > 226 µM; MIC (Enterobacter cloacae): > 226 µM; MIC (Enterococcus faecium [12]): > 226 µM; MIC (Pseudomonas aeruginosa [13]): > 226 µM; MIC (Klebsiella pneumoniae [14]): > 226 µM; MIC (Enterococcus faecalis [15]): > 226 µM; MIC (Pseudomonas aeruginosa [16]): > 226 µM; MIC (Staphylococcus aureus [17]): > 226 µM
H-INRKRRLRW-OH | 4.25 | 
H-RRMGNGGFR-OH | 8.71 | 
H-GIKWRSRRW-OH | 1.06 | 
H-RWRWWIKII-OH | 0.46 | 
H-WRFKVLRQR-OH | 7.08 | 
H-NQKWSGRRR-OH | 7.97 | 
H-KIWWWWRRR-OH | 0.21 | 
H-WRWWWKKWR-OH | 0.19 | 
H-KRWVWYRYW-OH | 0.54 | 
H-WKRWKWWKR-OH | 0.25 | 
H-IRRIVRRKI-OH | 11.15 | 
H-FVWQKGTNR-OH | 11.3 | 
H-GSRRSVWVF-OH | 2.3 | 
H-RVKTWRVRT-OH | 5.66 | 
H-RWLVLRKRW-OH | 0.53 | 
H-RRIRRVRWG-OH | 8.22 | 
H-FMWVYRYKK-OH | 1.51 | 
H-ARGRWINGR-OH | 7.24 | 
H-RWRWKRWWW-OH | 0.25 | 
H-GKFYKVWVR-OH | 1.21 | 
H-ASKRVGVRN-OH | 8.17 | 
H-KKSKQLWKR-OH | 3.23 | 
N=C(N)NCCC[C@H](NC(=O)[C@H](CCCNC(=N)N)NC(=O)[C@@H](N)CCCNC(=N)N)C(=O)N[C@@H](Cc1c[nH]c2ccccc12)C(=O)N[C@@H](Cc1c[nH]c2ccccc12)C(=O)N[C@@H](Cc1c[nH]c2ccccc12)C(=O)N[C@@H](Cc1c[nH]c2ccccc12)C(=O)N[C@@H](Cc1c[nH]c2ccccc12)C(=O)N[C@@H](Cc1c[nH]c2ccccc12)C(=O)O | 1.82 | 
